How the values were obtained:
MDA-MB-231 [1] = assay: Growth inhibition of human MDA-MB-231 cells at 20 uM after 48 hrs by MTT assay; assay type: functional; details: MDA-MB-231, 48 h, read-out: GI
How it was run: (§1)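 MTT viability assay with 48 h exposure at a single 20 μM concentration. Result given as percent inhibition of cell growth; n = 3.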

MDA-MB-231 [2] = assay: Growth inhibition of human MDA-MB-231 cells after 48 hrs by MTT assay; assay type: functional, cell-based; details: MDA-MB-231, 48 h
MCF7 [3] = assay: Growth inhibition of human MCF7 cells after 48 hrs by MTT assay; assay type: functional, cell-based; details: MCF7, 48 h
MCF7 [4] = assay: Growth inhibition of human MCF7 cells at 20 uM after 48 hrs by MTT assay; assay type: functional; details: MCF7, 48 h, read-out: GI; how it was run: as §1

| SMILES | IC50 (MDA-MB-231 [2]) [µM] | IC50 (MCF7 [3]) [µM] | inhibition of growth at 20 µM (MDA-MB-231 [1]) [%] | inhibition of growth at 20 µM (MCF7 [4]) [%] |
| --- | --- | --- | --- | --- |
| Oc1ccc2[nH]cc(C(c3cccc(C(c4c[nH]c5ccc(O)cc45)c4c[nH]c5ccc(O)cc45)c3)c3c[nH]c4ccc(O)cc34)c2c1 | > 20 | 17.8 | 0 | – |
| Oc1ccc2[nH]cc(C(c3ccc(C(c4c[nH]c5ccccc45)c4c[nH]c5ccccc45)cc3)c3c[nH]c4ccc(O)cc34)c2c1 | > 20 | > 20 | 36 | 23 |
| Oc1ccc2[nH]cc(C(c3ccc(C(c4c[nH]c5ccc(O)cc45)c4c[nH]c5ccc(O)cc45)cc3)c3c[nH]c4ccccc34)c2c1 (stereo not drawn) | 7.8 | 6.3 | – | – |
| Oc1ccc2c(C(c3ccc(C(c4c[nH]c5cc(O)ccc45)c4c[nH]c5cc(O)ccc45)cc3)c3c[nH]c4cc(O)ccc34)c[nH]c2c1 | > 20 | > 20 | 16 | 0 |
| Oc1ccc2[nH]cc(C(c3ccc(C(c4c[nH]c5ccccc45)c4c[nH]c5ccccc45)cc3)c3c[nH]c4ccccc34)c2c1 (stereo not drawn) | 13.9 | 12.6 | – | – |
| c1ccc2c(C(c3ccc(C(c4c[nH]c5ccccc45)c4c[nH]c5ccccc45)s3)c3c[nH]c4ccccc34)c[nH]c2c1 | > 20 | > 20 | 36 | 34 |
| c1ccc2c(C(c3ccc(C(c4c[nH]c5ccccc45)c4c[nH]c5ccccc45)cc3)c3c[nH]c4ccccc34)c[nH]c2c1 | 9.8 | 16.1 | – | – |
| Brc1ccc2[nH]cc(C(c3ccc(C(c4c[nH]c5ccccc45)c4c[nH]c5ccccc45)cc3)c3c[nH]c4ccc(Br)cc34)c2c1 | > 20 | > 20 | 8 | 17 |
| N#Cc1ccc2[nH]cc(C(c3ccc(C(c4c[nH]c5ccc(C#N)cc45)c4c[nH]c5ccc(C#N)cc45)cc3)c3c[nH]c4ccc(C#N)cc34)c2c1 | > 20 | 9.5 | 8 | – |
| c1ccc2c(Cc3c[nH]c4ccccc34)c[nH]c2c1 [ARUNDINE] | 10 | 50 | – | – |
| c1ccc(C(c2c[nH]c3ccccc23)c2c[nH]c3ccccc23)c(Oc2ccccc2C(c2c[nH]c3ccccc23)c2c[nH]c3ccccc23)c1 | > 20 | > 20 | 8 | 48 |
| c1cc(C(c2c[nH]c3ccccc23)c2c[nH]c3ccccc23)cc(C(c2c[nH]c3ccccc23)c2c[nH]c3ccccc23)c1 | 24.3 | > 20 | – | 32 |

The next lines start with results.

| IC50 (MDA-MB-231 [2]) [µM] | IC50 (MCF7 [3]) [µM] | SMILES | inhibition of growth at 20 µM (MDA-MB-231 [1]) [%] | inhibition of growth at 20 µM (MCF7 [4]) [%] |
| --- | --- | --- | --- | --- |
| 20.1 | 19.8 | c1ccc2c(C3CCCC(c4c[nH]c5ccccc45)(c4c[nH]c5ccccc45)C3)c[nH]c2c1 (stereo not drawn) | – | – |
| 1 | 1.3 | c1ccc2c3c([nH]c2c1)Cc1c([nH]c2ccccc12)Cc1c([nH]c2ccccc12)Cc1c([nH]c2ccccc12)C3 | – | – |
| > 20 | > 20 | Nc1ccc2[nH]cc(C(c3ccc(C(c4c[nH]c5ccc(N)cc45)c4c[nH]c5ccc(N)cc45)cc3)c3c[nH]c4ccc(N)cc34)c2c1 | 35 | 25 |
| > 20 | > 20 | Brc1ccc2[nH]cc(C(c3ccc(C(c4c[nH]c5ccc(Br)cc45)c4c[nH]c5ccc(Br)cc45)cc3)c3c[nH]c4ccc(Br)cc34)c2c1 | 5 | 25 |
| > 20 | > 20 | COc1ccc2[nH]cc(C(c3ccc(C(c4c[nH]c5ccc(OC)cc45)c4c[nH]c5ccc(OC)cc45)cc3)c3c[nH]c4ccc(OC)cc34)c2c1 | 3 | 43 |

Reference: ChEMBL document CHEMBL2021927, “Synthesis and evaluation of the cytotoxicities of tetraindoles: observation that the 5-hydroxy tetraindole (SK228) induces G₂ arrest and apoptosis in human breast cancer cells” (J Med Chem, 2012)
